Results: ChEMBL document CHEMBL1629578, “Structure-activity relationships of antimicrobial and lipoteichoic acid-sequestering properties in polyamine sulfonamides” (Antimicrob Agents Chemother, 2009)
Activity calls are given as the source filed them. No cut-off for these calls is given here.

How the values were obtained:
HEK293 [1] = test: Sequestration activity Saccharomyces cerevisiae lipoteichoic acid assessed as inhibition of TLR2-mediated NF-kappaB translocation in HEK293 cells stably transfected TLR2/MD2/CD14/alkaline phosphatase by reporter gene assay; format: cell-based; settings: Staphylococcus aureus, in the assay text read “Staphylococcus aureus” for “Saccharomyces cerevisiae”
In short: (§1)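 HEK-Blue-2 reporter cells (TLR2, MD2, CD14, NF-κB/AP-1-driven secreted alkaline phosphatase) were grown to confluence, then stimulated with LTA purified from S. aureus (n-butanol extraction, delipidated, enzymatically deproteinated) plus graded compound concentrations. sAP was read with a chromogen at 620 nm. Dilutions were run in quadruplicate and experiments repeated three times.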

HEK293 [2] = test: Neutralizing activity lipopolysaccharide assessed as inhibition of TLR4-mediated NF-kappaB translocation in HEK293 cells stably transfected TLR4/MD2/CD14/alkaline phosphatase by reporter gene assay; format: cell-based
In short: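 HEK-Blue-4 cells (TLR4, MD2, CD14, NF-κB/AP-1-inducible secreted alkaline phosphatase) were grown to confluence and stimulated with E. coli O111:B4 LPS plus graded compound concentrations. Alkaline phosphatase was read with a chromogen at 620 nm. Each dilution was run in quadruplicate and experiments repeated three times.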

HEK293 [3] = test: Sequestering activity against lipoteichoic acid assessed as inhibition of TLR2-mediated NF-kappaB induction in HEK293 cells stably transfected TLR2/MD2/CD14/alkaline phosphatase by reporter gene assay
[4] = (§2) Sequestering activity against saccharomyces cerevisiae lipoteichoic acid assessed as inhibition of TLR2-mediated NF-kappaB induction in HEK293 cells stably transfected TLR2/MD2/CD14/alkaline phosphatase by reporter gene assay; format: cell-based; settings: Staphylococcus aureus, in the assay text read “Staphylococcus aureus” for “saccharomyces cerevisiae”; in short: as §1
HEK293 [5] = test: Neutralizing activity against saccharomyces cerevisiae lipoteichoic acid assessed as inhibition of TLR2-mediated NF-kappaB induction in HEK293 cells stably transfected TLR2/MD2/CD14/alkaline phosphatase by reporter gene assay; format: cell-based; settings: Staphylococcus aureus, in the assay text read “Staphylococcus aureus” for “Saccharomyces cerevisiae”; in short: as §1
[6] = Aqueous solubility of the compound; format: physicochemical; settings: buffer
Staphylococcus aureus = test: Antimicrobial activity against Staphylococcus aureus ATCC 13709 at 37 degC by broth microdilution method; format: functional, organism-based
In short: (§3)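 Broth microdilution in non-cation-supplemented Mueller-Hinton broth. Mid-log cultures were adjusted to OD600 0.5, diluted 10-fold and added to equal volumes of 2-fold serially diluted compound. Plates were incubated overnight at 37°C and read at 600 nm. MIC was the lowest concentration giving complete growth inhibition. Triplicate points from a representative experiment.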

Escherichia coli = test: Antimicrobial activity against Escherichia coli ATCC 9637 at 37 degC by broth microdilution method; format: functional, organism-based; in short: as §3
HEK293 [7] = test: as §2; format: cell-based; settings: Staphylococcus aureus, in the assay text read “Staphylococcus aureus” for “Saccharomyces cerevisiae”; in short: as §1

EC50 [4] [µM] | solubility [6] | Molecule | inhibition (HEK293 [1]) | inhibition (HEK293 [2]) | inhibition (HEK293 [3]) | inhibition (HEK293 [5]) | Activity (Staphylococcus aureus) | Activity (Escherichia coli) | Activity (HEK293 [7])
 |  | CCCCCCCCS(=O)(=O)NCCCNCCCNCCCCNCCCN | Active | Active | Active |  |  |  | 
1 |  | CCCCCCCCCCCCCCCCS(=O)(=O)NCCCNCCCCNCCCN | Active | Active | Active |  |  |  | 
60 | Insoluble | CCCCCCCCCCS(=O)(=O)NCCCNCCCNCCCCCCNCCCNCCCNS(=O)(=O)CCCCCCCCCC.Cl |  |  |  | inactive | Active | inactive | 
1 |  | CCCCCCCCCCCCCCCCS(=O)(=O)NCCCNCCCNCCCCNCCCN | Active | Active | Active |  |  | Active | 
 |  | POLYMYXIN B |  |  |  |  |  |  | Active
60 | Insoluble | CCCCCCCCCCCCCCCCCCS(=O)(=O)NCCCNCCCNCCCCCCNCCCNCCCNS(=O)(=O)CCCCCCCCCCCCCCCCCC.Cl |  |  |  | inactive | Active |  | 
 |  | CCCCCCCCS(=O)(=O)NCCCNCCCCNCCCN | Active | Active | Active |  |  |  | 
 |  | CCCCCCCCCCCCCCCCCCS(=O)(=O)NCCCNCCCCNCCCN | Active | Active | Active |  |  |  | 
60 | Insoluble | CCCCCCCCCCCCS(=O)(=O)NCCCNCCCNCCCCCCNCCCNCCCNS(=O)(=O)CCCCCCCCCCCC.Cl |  |  |  | inactive | Active |  | 
 |  | CCCCCCCCCCCCCCCCCCS(=O)(=O)NCCCNCCCNCCCCNCCCN | Active | Active | Active |  |  |  | 
 |  | CCCCCCCCCCS(=O)(=O)NCCCNCCCCNCCCN | Active | Active | Active |  |  |  | 
 |  | CCCCCCCCCCS(=O)(=O)NCCCNCCCNCCCCNCCCN | Active | Active | Active |  |  |  | 
60 | Insoluble | CCCCCCCCS(=O)(=O)NCCCNCCCNCCCCCCNCCCNCCCNS(=O)(=O)CCCCCCCC.Cl |  |  |  | inactive | Active | inactive | 
60 | Insoluble | CCCCCCCCCCCCCCCCS(=O)(=O)NCCCNCCCNCCCCCCNCCCNCCCNS(=O)(=O)CCCCCCCCCCCCCCCC.Cl |  |  |  | inactive | Active |  | 
 |  | CCCCCCCCCCCCS(=O)(=O)NCCCNCCCCNCCCN | Active | Active | Active |  |  |  | 
 |  | CCCCCCCCCCCCS(=O)(=O)NCCCNCCCNCCCCNCCCN | Active | Active | Active |  |  | Active | 
